In ChEMBL document CHEMBL1150376, “Antitumor agents 260. New desmosdumotin B analogues with improved in vitro anticancer activity” (2008):
Converted amounts (≈) assume the structure as drawn. The source made the active and inactive calls. The calls are words filed in the database; no cut-off is given here.

Legend:
Format in all cases: functional
KB [1] = assay: Cytotoxicity against human KB cells by sulforhodamine B assay; details: read-out: ED50 (the source's name)
How it was run: (§1)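 Cells grown in RPMI-1640 with 25 mM HEPES, 0.25% sodium bicarbonate, 10% FBS and 100 µg/mL kanamycin. Freshly trypsinized cells were seeded at 1500-7500 per well, and compounds were added from DMSO-diluted stock. After 3 days, attached cells were fixed with cold 50% TCA, stained with 0.4% SRB, and read at 562 nm. ED50 is the mean of ≥3 independent determinations.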

[2] = Cytotoxicity against human KB-VIN cells by sulforhodamine B assay; details: KBVIN, read-out: ED50 (the source's name); how it was run: as §1
[3] = Selectivity index, ratio of ED50 for human KB cells to ED50 for vincristine-resistant human KB-VIN cells
How it was run: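 The ratio uses ED50 values from the 3-day SRB assay run in parallel on KB and vincristine-resistant KB-VIN cells. For each line, ED50 is the concentration giving 50% reduction in 562 nm absorbance relative to untreated cells, averaged over ≥3 independent determinations.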

A549 = assay: Cytotoxicity against human A549 cells by sulforhodamine B assay; details: for EC50: read-out: ED50 (the source's name); how it was run: as §1
MCF7 = assay: Cytotoxicity against human MCF7 cells by sulforhodamine B assay; details: read-out: ED50 (the source's name); how it was run: as §1
HCT-8 = assay: Cytotoxicity against human HCT8 cells by sulforhodamine B assay; details: for EC50: read-out: ED50 (the source's name); how it was run: as §1
PC-3 = assay: Cytotoxicity against human PC3 cells by sulforhodamine B assay; details: for EC50: read-out: ED50 (the source's name); how it was run: as §1
KB [4] = assay: Cytotoxicity against human KB cells at 20 ug/mL by sulforhodamine B assay

SMILES: CCC1=C(OC)C(CC)(CC)C2OC(c3ccccc3)=CC(=O)C2=C1O (configuration not stated) [6,8,8-TRIETHYL-7-METHOXY DESMOSDUMOTIN B]
- EC50 (KB [1]): 20 µg/mL (≈ 56.4 µM)
- EC50 [2]: 15.5 µg/mL (≈ 43.7 µM)
- Ratio ED50 [3]: 1.3

SMILES: CC1=C(O)c2c(oc(-c3cccc4ccccc34)cc2=O)C(C)(C)C1=O [2-(NAPHTHALEN-1-YL)DESMOSDUMOTIN B]
- EC50 (A549): 0.6 µg/mL (≈ 1.73 µM)
- EC50 (MCF7): 0.6 µg/mL (≈ 1.73 µM)
- EC50 (HCT-8): 0.4 µg/mL (≈ 1.15 µM)
- EC50 (KB [1]): 0.51 µg/mL (≈ 1.47 µM)
- EC50 [2]: 0.16 µg/mL (≈ 0.462 µM)
- EC50 (PC-3): 0.5 µg/mL (≈ 1.44 µM)
- Ratio ED50 [3]: 3.2

SMILES: CCc1ccc(-c2cc(=O)c3c(O)c(CC)c(O)c(CC)c3o2)cc1
- EC50 (KB [1]): > 20 µg/mL
- EC50 [2]: 5 µg/mL (≈ 14.8 µM)
- Ratio ED50 [3]: >4

SMILES: COC1=C(C)C(O)=C2C(=O)C=C(c3ccccc3)OC2C1(C)C (configuration not stated)
- EC50 (KB [1]): 38.5 µg/mL (≈ 123 µM)
- EC50 [2]: 23 µg/mL (≈ 73.6 µM)
- Ratio ED50 [3]: 1.7

SMILES: CCC1=C(O)c2c(occ(-c3ccccc3)c2=O)C(CC)(CC)C1=O
- EC50 (A549): 18 µg/mL (≈ 53.2 µM)
- EC50 (MCF7): 10 µg/mL (≈ 29.6 µM)
- EC50 (HCT-8): 12 µg/mL (≈ 35.5 µM)
- EC50 (KB [1]): 16 µg/mL (≈ 47.3 µM)
- EC50 [2]: 3.5 µg/mL (≈ 10.3 µM)
- EC50 (PC-3): > 20 µg/mL
- Ratio ED50 [3]: 4.6

SMILES: CC1=C(O)c2c(oc(-c3cc(C)cc(C)c3)cc2=O)C(C)(C)C1=O [3,5-DIMETHYL DESMOSDUMOTIN B]
- EC50 (KB [1]): 53 µg/mL (≈ 164 µM)
- EC50 [2]: 2.91 µg/mL (≈ 8.97 µM)
- Ratio ED50 [3]: 18.2

SMILES: CCCC1=C(OC)C(CCC)(CCC)C2OC(c3ccccc3)=CC(=O)C2=C1O (configuration not stated) [6,8,8-TRIPROPYL-7-METHOXY DESMOSDUMOTIN B]
- EC50 (KB [1]): 8.5 µg/mL (≈ 21.4 µM)
- EC50 [2]: 7 µg/mL (≈ 17.7 µM)
- Ratio ED50 [3]: 1.2

SMILES: CCC1=C(O)c2c(oc(-c3ccc(C)cc3)cc2=O)C(CC)(CC)C1=O [6,8,8-TRIETHYL-4-METHYL DESMOSDUMOTIN B]
- EC50 (A549): 16 µg/mL (≈ 45.4 µM)
- EC50 (MCF7): > 20 µg/mL
- EC50 (HCT-8): 15 µg/mL (≈ 42.6 µM)
- EC50 (KB [1]): 13.8 µg/mL (≈ 39.2 µM)
- EC50 [2]: 0.03 µg/mL (≈ 0.0851 µM)
- EC50 (PC-3): 18 µg/mL (≈ 51.1 µM)
- Ratio ED50 [3]: 460

SMILES: CC1=C(O)c2c(oc(-c3ccccc3C)cc2=O)C(C)(C)C1=O [2-METHYL DESMOSDUMOTIN B]
- EC50 (KB [1]): 37.3 µg/mL (≈ 120 µM)
- EC50 [2]: 1.75 µg/mL (≈ 5.64 µM)
- Ratio ED50 [3]: 21.3

SMILES: CCCC1=C(O)c2c(oc(-c3ccccc3)cc2=O)C(CCC)(CCC)C1=O [6,8,8-TRIPROPYL DESMOSDUMOTIN B]
- EC50 (KB [1]): 4 µg/mL (≈ 10.5 µM)
- EC50 [2]: 0.63 µg/mL (≈ 1.66 µM)
- Ratio ED50 [3]: 6.4

SMILES: CCC1=C(O)c2c(oc(-c3ccccc3)cc2=O)C(C)(C)C1=O [6-ETHYL-8,8-DIMETHYL DESMOSDUMOTIN B]
- EC50 (KB [1]): > 20 µg/mL
- EC50 [2]: 0.6 µg/mL (≈ 1.93 µM)
- Ratio ED50 [3]: >33

SMILES: CC[C@]1(O)C[C@H]2CN(CCc3c([nH]c4ccccc34)[C@@](C(=O)OC)(c3cc4c(cc3OC)N(C=O)[C@H]3[C@@](O)(C(=O)OC)[C@H](OC(C)=O)[C@]5(CC)C=CCN6CC[C@]43[C@@H]65)C2)C1 [VINCRISTINE]
- EC50 (A549): 0.004 µg/mL (≈ 0.00485 µM)
- EC50 (MCF7): 0.01 µg/mL (≈ 0.0121 µM)
- EC50 (HCT-8): 0.02 µg/mL (≈ 0.0242 µM)
- EC50 (KB [1]): 0.015 µg/mL (≈ 0.0182 µM)
- EC50 [2]: 7 µg/mL (≈ 8.49 µM)
- EC50 (PC-3): 0.01 µg/mL (≈ 0.0121 µM)
- Ratio ED50 [3]: 0.002

SMILES: CCc1ccc(-c2cc(=O)c3c(o2)C(C)(C)C(=O)C(C)=C3O)cc1 [4-ETHYL DESMOSDUMOTIN B]
- EC50 (KB [1]): 20 µg/mL (≈ 61.7 µM)
- EC50 [2]: 1.54 µg/mL (≈ 4.75 µM)
- Ratio ED50 [3]: 13

SMILES: CCC1=C(O)c2c(oc(-c3ccc(CC)cc3)cc2=O)C(CC)(CC)C1=O [6,8,8-TRIETHYL-4-ETHYL DESMOSDUMOTIN B]
- EC50 (KB [1]): 8 µg/mL (≈ 21.8 µM)
- EC50 [2]: 0.025 µg/mL (≈ 0.0682 µM)
- Ratio ED50 [3]: 320

SMILES: CCC1=C(O)c2c(oc(-c3ccccc3)cc2=O)C(CC)(CC)C1=O [6,8,8-TRIETHYL DESMOSDUMOTIN B]
- Activity (A549): inactive
- EC50 (MCF7): > 20 µg/mL
- Activity (HCT-8): inactive
- EC50 (KB [1]): > 80 µg/mL
- EC50 [2]: 0.36 µg/mL (≈ 1.06 µM)
- Activity (PC-3): inactive
- Ratio ED50 [3]: >222

SMILES: CC1=C(O)c2c(oc(-c3ccc(C)cc3)cc2=O)C(C)(C)C1=O [4-METHYL DESMOSDUMOTIN B]
- EC50 (KB [1]): 22.5 µg/mL (≈ 72.6 µM)
- EC50 [2]: 1.09 µg/mL (≈ 3.51 µM)
- Ratio ED50 [3]: 20.7

SMILES: CCC1=C(O)c2c(oc(-c3ccccc3C)cc2=O)C(CC)(CC)C1=O [6,8,8-TRIETHYL-2-METHYL DESMOSDUMOTIN B]
- EC50 (KB [1]): 18 µg/mL (≈ 51.1 µM)
- EC50 [2]: 0.1 µg/mL (≈ 0.284 µM)

SMILES: CCC1=C(O)c2c(oc(-c3cc4ccccc4c4ccccc34)cc2=O)C(CC)(CC)C1=O [6,8,8-TRIETHYL-2-(PHENANTHREN-9-YL) DESMOSDUMOTIN B]
- EC50 (A549): 8 µg/mL (≈ 18.2 µM)
- EC50 (MCF7): 4 µg/mL (≈ 9.12 µM)
- EC50 (HCT-8): 5.6 µg/mL (≈ 12.8 µM)
- EC50 (KB [1]): 5 µg/mL (≈ 11.4 µM)
- EC50 [2]: 4.3 µg/mL (≈ 9.81 µM)
- EC50 (PC-3): 6 µg/mL (≈ 13.7 µM)
- Ratio ED50 [3]: 1.2

SMILES: CCC1=C(O)c2c(oc(-c3cccc4ccccc34)cc2=O)C(CC)(CC)C1=O [2-(NAPHTHALEN-1-YL)-6,8,8-TRIETHYL DESMOSDUMOTIN B]
- EC50 (A549): 0.6 µg/mL (≈ 1.54 µM)
- EC50 (MCF7): 0.2 µg/mL (≈ 0.515 µM)
- EC50 (HCT-8): 0.4 µg/mL (≈ 1.03 µM)
- EC50 (KB [1]): 0.6 µg/mL (≈ 1.54 µM)
- EC50 [2]: 0.3 µg/mL (≈ 0.772 µM)
- EC50 (PC-3): 0.4 µg/mL (≈ 1.03 µM)
- Ratio ED50 [3]: 2

SMILES: COC1=CC(O)=C2C(=O)C=C(c3ccccc3)OC2C1(C)C (configuration not stated)
- EC50 (KB [1]): 1.8 µg/mL (≈ 6.03 µM)
- EC50 [2]: 1.8 µg/mL (≈ 6.03 µM)
- Ratio ED50 [3]: 1

SMILES: CC1=C(O)c2c(oc(-c3c(C)cc(C)cc3C)cc2=O)C(C)(C)C1=O [2,4,6-TRIMETHYL DESMOSDUMOTIN B]
- Activity (KB [4]): <50%
- EC50 [2]: 5.82 µg/mL (≈ 17.2 µM)
- Ratio ED50 [3]: >3.4

SMILES: CC1=C(O)C(C)(C)c2oc(-c3ccccc3)cc(=O)c2C1=O [DESMOTUMOTIN B]
- EC50 (A549): > 20 µg/mL
- EC50 (MCF7): > 20 µg/mL
- Activity (HCT-8): inactive
- EC50 (KB [1]): > 40 µg/mL
- EC50 [2]: 2 µg/mL (≈ 6.75 µM)
- Activity (PC-3): inactive
- Ratio ED50 [3]: >20
